# Assay results of several laboratories.
# Observed: cell growth or viability
SMILES,cell line,assay,setting,measurement,result
COc1ccc(NC(=O)CC(Nc2ccc(OC)cc2)c2ccc3c(c2)C=CC(C)(C)O3)cc1 (stereo not shown),rat Primary cortical neuron,MTT,"1 µM, 12 h",viability,> 80%
C[C@H]1CN(c2ccncc2NC(=O)c2ccc(F)c(-c3c(F)cccc3F)n2)C[C@@H](N)[C@@H]1O,KMS-11,thymidine uptake,,GI50,123 nM
CC1(C)C=Cc2cc(/C=C/C(=O)Oc3ccccc3)ccc2O1,rat Primary cortical neuron,MTT,"1 µM, 12 h",viability,81%
CCC1(OC(=O)C(C)c2ccc3cc(OC)ccc3c2)C(=O)OCc2c1cc1n(c2=O)Cc2cc3cc4c(cc3nc2-1)OCO4 (stereo not shown),HeLa,MTT,,IC50,2180 nM
CN[C@@H]1C[C@H]2O[C@@](C)([C@@H]1OC)n1c3ccccc3c3c4c(c5c6ccccc6n2c5c31)C(=O)NC4,U2OS,,,GI50,26 nM
COc1cc2c3c(n(CCCNCCO)c(=O)c2cc1OC)-c1cc2c(cc1C3=O)OCO2,UACC-62,SRB,,GI50,30 nM
C[C@H]1CCC/C=C/[C@@H]2C[C@H](O)C[C@H]2[C@H](O)/C=C/C(=O)O1,HeLa,ATP luminescence,,EC50,40 nM
C[S@@+]([O-])CCCCN=C=S,Hepa-1c1c7,crystal violet,48 h,IC50,16700 nM
O=C(Cc1ccc2ccccc2c1)N[C@@H](Cc1ccccc1)C(=O)N[C@H](Cc1ccccc1)C(=O)N[C@H](Cc1ccc(OP(=O)(O)O)cc1)C(=O)O,HeLa,MTT,48 h,IC50,500000 nM
CC1(C)C=Cc2cc(/C=C/C(=O)N3CCN(c4ccc(O)cc4)CC3)ccc2O1,rat Primary cortical neuron,MTT,"1 µM, 12 h",viability,98%
